Experiments:
[1] = Antitumor activity against human leukemia stem/progenitor cells xenografted in NOD/SCID mouse assessed as survival time at 100 mg/kg, po qd administered every other day total of seven doses starting from 8 weeks post grafting (reference value: 43 days); format: functional
In short: (§1)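 NOD/SCID mice were sublethally irradiated (280cGay), then 6−10 h later given primary AML M5 patient cells via tail vein in PBS. From 8 weeks postinoculation, aqueous solution was given orally at 100 mg/kg every other day for seven doses. Survival was followed, Kaplan−Meier, n = 6 per treated group and n = 7 untreated controls. Survivors at day 85 had bone marrow analysed for human CD45⁺CD33⁺ cells.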

[2] = Drug degradation in HEPES buffer at pH <5 assessed as release of PTL; format: physicochemical
In short: (§2)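 A 20 μL aliquot of prodrug solution was added to 980 μL HEPES buffer (pH 7.4, or below 5.0) and incubated at 37 °C. Samples were withdrawn over time, and prodrug and released parent were quantified by HPLC (mean, SD, n = 4).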

[3] = Antitumor activity against human leukemia stem/progenitor cells xenografted in NOD/SCID mouse assessed as survival rate at 100 mg/kg, po qd administered every other day total of seven doses starting from 8 weeks post grafting measured on day 85; format: functional; in short: as §1
[4] = Antitumor activity against mixed-lineage human leukemia cells xenografted in NOD/SCID mouse assessed as reduction of CD45+CD33+ cells in bone marrow at 100 mg/kg, po qd administered every other day total of seven doses starting from 8 weeks post grafting measured on day 35 (reference value: 9.8 %); format: functional, Leukemia cell; design: scale not given: the % may be the effect or the level left
Plasma = assay: Drug metabolism in mouse plasma assessed as release of PTL; format: ADME, cell-free
In short: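 A 20 μL aliquot of prodrug solution was added to 980 μL blank mouse plasma and incubated at 37 °C. Prodrug and released parent drug concentrations were measured over time by HPLC (mean, SD, n = 4).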

[5] = Antitumor activity against mixed-lineage human leukemia cells xenografted in NOD/SCID mouse assessed as inhibition of cancer cell engrafting at 100 mg/kg, po qd administered every other day total of seven doses starting from 8 weeks post grafting measured on day 35; format: functional
[6] = Drug degradation in mouse plasma assessed as release of PTL up to 2.5 hrs; conditions: pH 7.4
[7] = Drug degradation in HEPES buffer at pH 7.4 assessed as release of PTL; format: physicochemical; in short: as §2
[8] = Antitumor activity against human leukemia stem/progenitor cells xenografted in NOD/SCID mouse assessed as reduction of CD45+CD33+ cells in bone marrow at 100 mg/kg, po qd administered every other day total of seven doses starting from 8 weeks post grafting measured on day 85; format: functional; design: scale not given: the % may be the effect or the level left
In short: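 NOD/SCID mice, sublethally irradiated (280cGay), received primary AML M5 patient cells via tail vein in PBS 6−10 h later. From 8 weeks after engraftment, aqueous drug was given orally every other day for seven doses. Surviving mice were sacrificed on day 85 post-inoculation, and human CD45⁺CD33⁺ cells in bone marrow were measured by flow cytometry.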

[9] = Cytotoxicity against human leukemia stem/progenitor cells assessed as viable CD34+ cells at 0.5 uM after 18 hrs by annexin-V labeling-based flow cytometry; format: functional, CD34+ cell
In short: (§3)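 Primary leukemia cells from AML patient blood were treated for 18 h in serum-free IMDM, then stained with CD34-APC and CD38-PECy7 for 30 min. After washing in cold PBS, cells were labelled with Annexin-V–FITC/PI for 15 min at room temperature and read by flow cytometry. Viability of total and CD34⁺ cells was normalized to untreated controls (mean, SD).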

HL-60 = assay: Cytotoxicity against human HL60 cells after 18 hrs by annexin-V labeling-based flow cytometry; format: functional, cell-based; conditions: HL-60, 18 h
[10] = Cytotoxicity against human leukemia stem/progenitor cells assessed as cell viability at 0.5 uM after 18 hrs by annexin-V labeling-based flow cytometry; format: functional; conditions: read-out: Activity; in short: as §3
[11] = Reduction in colony forming units of leukemia stem/progenitor cells at 0.05 uM after 15 to 20 days; format: functional, Homo sapiens
In short: (§4)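 Mononuclear cells from AML patient […] were exposed to drug for 18 h in serum-free IMDM, then plated in triplicate in M3434 methylcellulose. Total colonies (CFC-Mix, CFC-GM, CFC-G, CFC-M, BFU-E) were scored by morphology after 15−20 days.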

[12] = Cytotoxicity against human leukemia stem/progenitor cells assessed as cell viability at 0.1 uM after 18 hrs by annexin-V labeling-based flow cytometry; format: functional; conditions: in the assay text read “leukemia cells” for “leukemia stem/progenitor cells”, read-out: Activity; in short: as §3
[13] = Reduction in colony forming units of leukemia stem/progenitor cells at 0.1 uM after 15 to 20 days; format: functional, Homo sapiens; in short: as §4
[14] = Cytotoxicity against human leukemia stem/progenitor cells assessed as viable CD34+ cells at 0.1 uM after 18 hrs by annexin-V labeling-based flow cytometry; format: functional, CD34+ cell; in short: as §3
[15] = Antitumor activity against human leukemia stem/progenitor cells xenografted in NOD/SCID mouse assessed as survival time at 1 mg/kg, iv administered every other day total of four doses starting from 8 weeks post grafting (reference value: 43 days)
[16] = Cytotoxicity against human HL60/A cells after 18 hrs by annexin-V labeling-based flow cytometry; format: functional, cell-based

**Q.** For C/C1=C\CC[C@@]2(C)O[C@@H]2[C@H]2OC(=O)[C@@H](CN(C)C)[C@@H]2CC1.O=C(O)/C=C/C(=O)O [(DIMETHYLAMINO)PARTHENOLIDE FUMARIC ACID SALT], which Survival [1] is on record?
**A.** 66 days

**Q.** And the Drug degradation [2]?
**A.** Not Active

**Q.** And the survival at 100 mg/kg [3]?
**A.** 17%

**Q.** And the Activity [4]?
**A.** 5.7%

**Q.** And the Drug metabolism (Plasma)?
**A.** Active

**Q.** And the inhibition in vivo at 100 mg/kg [5]?
**A.** 42%

**Q.** And the Drug degradation [6]?
**A.** 0.1 µg/mL

**Q.** What about the Drug degradation [7] of the same compound?
**A.** Active

**Q.** What about the Activity [8] of the same compound?
**A.** 35%

**Q.** Which results are given for COc1cccc2c1C(=O)c1c(O)c3c(c(O)c1C2=O)C[C@@](O)(C(=O)CO)C[C@@H]3O[C@H]1C[C@H](N)[C@H](O)[C@H](C)O1 [DOXORUBICIN]?
**A.** Activity [9]: 49.1%; IC50 (HL-60): 0.05 µM; viability at 0.5 µM [10]: 49.1%; CFU [11]: 165; viability at 0.1 µM [12]: 37.6%; CFU [13]: 170; Activity [14]: 115%; Survival [15]: 22 days; IC50 [16]: 6.7 µM

Reference: ChEMBL document CHEMBL2202986, “Guaianolide sesquiterpene lactones, a source to discover agents that selectively inhibit acute myelogenous leukemia stem and progenitor cells” (J Med Chem, 2012)
